From ChEMBL document CHEMBL1255338, “Differential effects of quinoline antimalarials on endocytosis in Plasmodium falciparum” (2008)
Calls of active or inactive are those of the source. No cut-off for these calls is given here.

Legend:
Plasmodium falciparum [1] = assay: Antimalarial activity against early trophozoite-stage Plasmodium falciparum 3D7 infected in erythrocyte assessed as reduction in parasite hemoglobin content at 5 times IC50 after 8 hrs; assay type: functional
Plasmodium falciparum [2] = assay: Antimalarial activity against early trophozoite-stage Plasmodium falciparum 3D7 infected in erythrocyte assessed as reduction in parasite hemoglobin content at 5 times IC50 after 8 hrs in presence of 40 uM protease inhibitor ALLN; assay type: functional, organism-based
Plasmodium falciparum [3] = assay: Antimalarial activity against early trophozoite-stage Plasmodium falciparum 3D7 infected in erythrocyte assessed as reduction in parasite hemoglobin content at 5 times IC50 after 8 hrs in presence of 40 uM protease inhibitor E64; assay type: functional, organism-based
Plasmodium falciparum [4] = assay: Antimalarial activity against schizont-stage Plasmodium falciparum 3D7 infected in erythrocyte assessed as inhibition of horseradish peroxidase(HRP) uptake after 10 hrs by colorimetric peroxidase assay; assay type: functional, organism-based
Procedure, shortened: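 Erythrocytes preloaded with HRP by hypotonic lysis, then infected by incubation with enriched schizont-infected cells. Parasites exposed to quinolines for 10 h, released with saponin, washed, and lysed in Triton X-100. HRP measured colorimetrically with O-phenylenediamine at 450 nm. Significance vs control taken at P < 0.05.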

Plasmodium falciparum [5] = assay: Antimalarial activity against Plasmodium falciparum 3D7 infected in erythrocyte assessed as increase in vesicle content after 8 hrs by immunofluorescence microscopy; assay type: functional, organism-based
Procedure, shortened: (§1)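 Cultures left untreated or given quinoline for 8 h, then parasites freed by saponin lysis, fixed on polylysine-coated coverslips with paraformaldehyde and glutaraldehyde, permeabilized in Triton X-100, and stained with rabbit anti-Hb antiserum and TRITC-conjugated goat anti-rabbit antibody. Hb transport vesicles counted by fluorescence microscopy in 100 randomly chosen parasites per sample; mean per parasite ± SEM.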

Plasmodium falciparum [6] = assay: Antimalarial activity against Plasmodium falciparum 3D7 infected in erythrocyte assessed as reduction in endocytic vesicle content after 8 hrs by immunofluorescence microscopy; assay type: functional, organism-based; procedure, shortened: as §1

SMILES	inhibition (Plasmodium falciparum [1])	inhibition (Plasmodium falciparum [2])	inhibition (Plasmodium falciparum [3])	inhibition (Plasmodium falciparum [4])	inhibition (Plasmodium falciparum [5])	inhibition (INH) (Plasmodium falciparum [1]) [%]	inhibition (Plasmodium falciparum [6])
CCN(CC)CCCC(C)Nc1ccnc2cc(Cl)ccc12 (stereo not given)	inactive	inactive	inactive	inactive	Active	–	–
CCN(CC)Cc1cc(Nc2ccnc3cc(Cl)ccc23)ccc1O	inactive	inactive	inactive	inactive	Active	–	–
CCCCN(CCCC)CCC(O)c1cc2c(Cl)cc(Cl)cc2c2cc(C(F)(F)F)ccc12 (stereo not given) [HALOFANTRINE]	–	Active	Active	Active	–	64	Active
OC(c1cc(C(F)(F)F)nc2c(C(F)(F)F)cccc12)C1CCCCN1 (stereo not given) [MEFLOQUINE]	–	inactive	inactive	Active	–	83	Active
C=C[C@H]1CN2CC[C@H]1C[C@H]2[C@H](O)c1ccnc2ccc(OC)cc12 [QUININE]	–	Active	Active	Active	–	84	Active
